In ChEMBL document CHEMBL3232844, “Synthesis and structure activity relationships of schweinfurthin indoles” (2014):

Experiments:
Assay type in all cases: functional
PC-3 = assay: Cytotoxicity against human PC3 cells
How it was run: (§1)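 Tested in a 60-cell-line human tumor panel screen; the read-out is growth inhibition, reported as GI50 for each cell line.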

T47D = assay: Cytotoxicity against human T47D cells
How it was run: (§2)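 Cell line run as part of the 60-cell-line screening panel; growth inhibition was reported as a GI50 for each line.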

HCT-116 = assay: Cytotoxicity against human HCT116 cells; how it was run: as §1
NCI-H322M = assay: Cytotoxicity against human NCI-H322M cells; how it was run: as §1
MCF7 = assay: Cytotoxicity against human MCF7 cells; how it was run: as §1
NCI-H460 = assay: Cytotoxicity against human NCI-H460 cells; how it was run: as §1
MDA-MB-468 = assay: Cytotoxicity against human MDA-MB-468 cells; how it was run: as §1
[1] = Cytotoxicity against human OVCAR5 cells; how it was run: as §1
NCI-H23 = assay: Cytotoxicity against human NCI-H23 cells; how it was run: as §1
HOP-62 = assay: Cytotoxicity against human HOP62 cells; how it was run: as §1
SNB-75 = assay: Cytotoxicity against human SNB75 cells; how it was run: as §2
A549 = assay: Cytotoxicity against human A549 cells; how it was run: as §1
SK-OV-3 = assay: Cytotoxicity against human SKOV3 cells; how it was run: as §1
DU-145 = assay: Cytotoxicity against human DU145 cells; how it was run: as §1
MDA-MB-231 = assay: Cytotoxicity against human MDA-MB-231 cells; how it was run: as §1
LOX IMVI = assay: Cytotoxicity against human LOXIMVI cells; how it was run: as §1
COLO 205 = assay: Cytotoxicity against human COLO205 cells; how it was run: as §1
IGROV-1 = assay: Cytotoxicity against human IGROV1 cells; how it was run: as §1
M14 = assay: Cytotoxicity against human M14 cells; how it was run: as §1
K562 = assay: Cytotoxicity against human K562 cells; how it was run: as §1
CCRF-CEM = assay: Cytotoxicity against human CCRF-CEM cells
SF-539 = assay: Cytotoxicity against human SF539 cells; how it was run: as §1
[2] = Cytotoxicity against human OVCAR8 cells; how it was run: as §1
[3] = Cytotoxicity against human OVCAR4 cells; how it was run: as §1
[4] = Cytotoxicity against human UACC62 cells; how it was run: as §2
786-0 = assay: Cytotoxicity against human 786-0 cells; how it was run: as §1
HL-60(TB) = assay: Cytotoxicity against human HL-60(TB) cells
How it was run: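 Tested within the NCI 60-cell-line screen, with GI50 as the read-out. Values are the average of two independent experiments. The lowest concentration tested was 10 nM.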

NCI-H226 = assay: Cytotoxicity against human NCI-H226 cells; how it was run: as §1
SNB-19 = assay: Cytotoxicity against human SNB19 cells; how it was run: as §1
MDA-MB-435 = assay: Cytotoxicity against human MDA-MB-435 cells; how it was run: as §1
[5] = Cytotoxicity against human UO31 cells; how it was run: as §2
SF-268 = assay: Cytotoxicity against human SF268 cells; how it was run: as §1
[6] = Cytotoxicity against human HCT15 cells; how it was run: as §1
SK-MEL-5 = assay: Cytotoxicity against human SK-MEL-5 cells; how it was run: as §1
MOLT-4 = assay: Cytotoxicity against human MOLT4 cells; how it was run: as §1
BT-549 = assay: Cytotoxicity against human BT549 cells; how it was run: as §1
HCC 2998 = assay: Cytotoxicity against human HCC2998 cells; how it was run: as §1
KM12 = assay: Cytotoxicity against human KM12 cells; how it was run: as §1
ACHN = assay: Cytotoxicity against human ACHN cells; how it was run: as §1
SK-MEL-2 = assay: Cytotoxicity against human SK-MEL-2 cells; how it was run: as §1
A498 = assay: Cytotoxicity against human A498 cells; how it was run: as §1
CAKI-1 = assay: Cytotoxicity against human Caki1 cells; how it was run: as §1
[7] = Cytotoxicity against human NCI-ADR-RES cells; how it was run: as §1
[8] = read-out: pLC50 (the source's name) (converted)

COc1cc(/C=C/c2cc(OC)c3ccn(C)c3c2)cc2c1O[C@]1(C)CC[C@@H](O)C(C)(C)[C@H]1C2
GI50 (PC-3): 0.692 µM
LC50 (PC-3): > 100 µM
TGI (PC-3; read-out: pTGI (converted)): 83.2 µM
GI50 (T47D): 4.37 µM
CC50 (T47D; [8]): > 100 µM
TGI (T47D; read-out: pTGI (converted)): 38.9 µM
GI50 (HCT-116): 1.23 µM
CC50 (HCT-116; [8]): 51.3 µM
TGI (HCT-116; read-out: pTGI (converted)): 15.1 µM
GI50 (NCI-H322M): 18.2 µM
CC50 (NCI-H322M; [8]): > 100 µM
TGI (NCI-H322M; read-out: pTGI (converted)): > 100 µM
GI50 (MCF7): 1.51 µM
LC50 (MCF7): 66.1 µM
TGI (MCF7; read-out: pTGI (converted)): 14.5 µM
GI50 (NCI-H460): 1.07 µM
CC50 (NCI-H460; [8]): 61.7 µM
TGI (NCI-H460; read-out: pTGI (converted)): 12 µM
GI50 (MDA-MB-468): 1.23 µM
LC50 (MDA-MB-468): > 100 µM
GI50 ([1]; OVCAR-5): 4.57 µM
CC50 ([1]; OVCAR-5, read-out: pLC50 (the source's name) (converted)): > 100 µM
TGI ([1]; OVCAR-5, read-out: pTGI (converted)): 38 µM
GI50 (NCI-H23): 2.69 µM
CC50 (NCI-H23; [8]): > 100 µM
TGI (NCI-H23; read-out: pTGI (converted)): 57.5 µM
GI50 (HOP-62): 0.617 µM
CC50 (HOP-62; [8]): 28.8 µM
TGI (HOP-62; read-out: pTGI (converted)): 3.8 µM
GI50 (SNB-75): 0.363 µM
CC50 (SNB-75; [8]): > 100 µM
TGI (SNB-75; read-out: pTGI (converted)): 11.5 µM
GI50 (A549): 1.91 µM
CC50 (A549; [8]): > 100 µM
TGI (A549; read-out: pTGI (converted)): > 100 µM
GI50 (SK-OV-3): 2.57 µM
LC50 (SK-OV-3): > 100 µM
TGI (SK-OV-3; read-out: pTGI (converted)): > 100 µM
GI50 (DU-145): 2.45 µM
LC50 (50% lethal concentration) (DU-145): > 100 µM
TGI (DU-145; read-out: pTGI (converted)): 66.1 µM
GI50 (MDA-MB-231): 1.48 µM
LC50 (MDA-MB-231): > 100 µM
TGI (MDA-MB-231; read-out: pTGI (converted)): 33.9 µM
GI50 (LOX IMVI): 1.62 µM
CC50 (LOX IMVI; [8]): 79.4 µM
TGI (LOX IMVI; read-out: pTGI (converted)): 17 µM
GI50 (COLO 205): 1.38 µM
CC50 (COLO 205; [8]): 6.61 µM
TGI (COLO 205; read-out: pTGI (converted)): 3.02 µM
GI50 (IGROV-1): 2.24 µM
CC50 (IGROV-1; [8]): 95.5 µM
TGI (IGROV-1; read-out: pTGI (converted)): 45.7 µM
GI50 (M14): 0.575 µM
CC50 (M14; [8]): 45.7 µM
TGI (M14; read-out: pTGI (converted)): 16.6 µM
GI50 (K562): 1 µM
CC50 (K562; [8]): > 100 µM
TGI (K562; read-out: pTGI (converted)): 33.1 µM
GI50 (CCRF-CEM): 0.457 µM
CC50 (CCRF-CEM; [8]): > 100 µM
TGI (CCRF-CEM; read-out: pTGI (converted)): 9.33 µM
GI50 (SF-539): 0.214 µM
CC50 (SF-539; [8]): 57.5 µM
TGI (SF-539; read-out: pTGI (converted)): 5.5 µM
GI50 ([2]; OVCAR-8): 9.33 µM
CC50 ([2]; OVCAR-8, read-out: pLC50 (the source's name) (converted)): > 100 µM
TGI ([2]; OVCAR-8, read-out: pTGI (converted)): > 100 µM
GI50 ([3]; OVCAR-4): 3.89 µM
CC50 ([3]; OVCAR-4, read-out: pLC50 (the source's name) (converted)): > 100 µM
GI50 ([4]; UACC-62): 0.355 µM
CC50 ([4]; UACC-62, read-out: pLC50 (the source's name) (converted)): 23.4 µM
TGI ([4]; UACC-62, read-out: pTGI (converted)): 2.19 µM
GI50 (786-0): 0.214 µM
LC50 (concentration killing 50% of cells) (786-0): > 100 µM
TGI (786-0; read-out: pTGI (converted)): 2.4 µM
GI50 (HL-60(TB)): 1.2 µM
CC50 (HL-60(TB); [8]): > 100 µM
TGI (HL-60(TB); read-out: pTGI (converted)): 38.9 µM
GI50 (NCI-H226): 6.03 µM
TGI (NCI-H226; read-out: pTGI (converted)): > 100 µM
GI50 (SNB-19): 1.38 µM
CC50 (SNB-19; [8]): > 100 µM
TGI (SNB-19; read-out: pTGI (converted)): > 100 µM
GI50 (MDA-MB-435): 1.02 µM
CC50 (MDA-MB-435; [8]): 91.2 µM
TGI (MDA-MB-435; read-out: pTGI (converted)): 20.9 µM
GI50 ([5]; UO-31): 0.501 µM
LC50 ([5]; UO-31): > 100 µM
TGI ([5]; UO-31, read-out: pTGI (converted)): 3.02 µM
GI50 (SF-268): 2.09 µM
CC50 (SF-268; [8]): > 100 µM
TGI (SF-268; read-out: pTGI (converted)): 69.2 µM
GI50 ([6]; HCT-15): 1.15 µM
CC50 ([6]; HCT-15, read-out: pLC50 (the source's name) (converted)): 64.6 µM
TGI ([6]; HCT-15, read-out: pTGI (converted)): 6.31 µM
GI50 (SK-MEL-5): 0.513 µM
CC50 (SK-MEL-5; [8]): 2.24 µM
TGI (SK-MEL-5; read-out: pTGI (converted)): 1.07 µM
GI50 (MOLT-4): 0.437 µM
CC50 (MOLT-4; [8]): > 100 µM
TGI (MOLT-4; read-out: pTGI (converted)): 8.51 µM
GI50 (BT-549): 2.82 µM
CC50 (BT-549; [8]): > 100 µM
TGI (BT-549; read-out: pTGI (converted)): 30.9 µM
GI50 (HCC 2998): 5.25 µM
CC50 (HCC 2998; [8]): 75.9 µM
TGI (HCC 2998; read-out: pTGI (converted)): 25.1 µM
GI50 (KM12): 2 µM
CC50 (KM12; [8]): 41.7 µM
TGI (KM12; read-out: pTGI (converted)): 11.2 µM
GI50 (ACHN): 1 µM
LC50 (concentration killing 50% of cells) (ACHN): > 100 µM
TGI (ACHN; read-out: pTGI (converted)): 87.1 µM
GI50 (SK-MEL-2): 0.851 µM
CC50 (SK-MEL-2; [8]): > 100 µM
TGI (SK-MEL-2; read-out: pTGI (converted)): 20.4 µM
GI50 (A498): 0.407 µM
CC50 (A498; [8]): > 100 µM
TGI (A498; read-out: pTGI (converted)): 8.13 µM
GI50 (CAKI-1): 0.692 µM
LC50 (CAKI-1): > 100 µM
TGI (CAKI-1; read-out: pTGI (converted)): 4.79 µM
GI50 [7]: 6.46 µM
CC50 [7, 8]: > 100 µM
TGI ([7]; read-out: pTGI (converted)): > 100 µM
